From ChEMBL document CHEMBL4257511, “Effect of N-1 arylation of monastrol on kinesin Eg5 inhibition in glioma cell lines” (Medchemcomm, 2018)
The source made the active and inactive calls. The calls are words filed in the database; no cut-off is given here.

Experiments:
C6 [1] = assay: Cell cycle arrest in rat C6 cells assessed as accumulation at G2/M phase at 100 uM after 24 hrs by propidium iodide staining based flow cytometry; assay type: functional
Summary of the method: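 Cells grown to semi-confluence, treated 24 h (U138: 150 or 200 μM; C6: 50 or 100 μM), washed twice in PBS pH 7.4, harvested and resuspended at 10^6 cells/ml in Tris-HCl pH 7.6, 3.5 mM trisodium citrate, 0.1% NP40, 100 μg/mL RNase, 50 μg/mL PI. After 15 min, sub-G1, G0/G1, S and G2/M fractions read by flow cytometry.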

[2] = Toxicity in Caenorhabditis elegans N2 L1 larva assessed as mortality incubated for 30 mins on rotator and measured after 24 hrs; assay type: organism-based; conditions: in vivo
Summary of the method: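 Wild-type N2 worms kept on NGM plates seeded with E. coli OP50 at 20 °C and synchronized to L1 by bleaching. L1 larvae (2.500 worms per dose) exposed acutely to five doses from 6.25 to 200 mM, 20 °C, 30 min with constant rotation. Washed three times in M9, plated on OP50-seeded NGM, survivors counted at 24 h. LC50 derived from dose–response curves.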

[3] = target: T1, Kinesin-like protein KIF11 (Homo sapiens) (UniProt P52732); conditions: 200 uM
T1 sequence (whole entry): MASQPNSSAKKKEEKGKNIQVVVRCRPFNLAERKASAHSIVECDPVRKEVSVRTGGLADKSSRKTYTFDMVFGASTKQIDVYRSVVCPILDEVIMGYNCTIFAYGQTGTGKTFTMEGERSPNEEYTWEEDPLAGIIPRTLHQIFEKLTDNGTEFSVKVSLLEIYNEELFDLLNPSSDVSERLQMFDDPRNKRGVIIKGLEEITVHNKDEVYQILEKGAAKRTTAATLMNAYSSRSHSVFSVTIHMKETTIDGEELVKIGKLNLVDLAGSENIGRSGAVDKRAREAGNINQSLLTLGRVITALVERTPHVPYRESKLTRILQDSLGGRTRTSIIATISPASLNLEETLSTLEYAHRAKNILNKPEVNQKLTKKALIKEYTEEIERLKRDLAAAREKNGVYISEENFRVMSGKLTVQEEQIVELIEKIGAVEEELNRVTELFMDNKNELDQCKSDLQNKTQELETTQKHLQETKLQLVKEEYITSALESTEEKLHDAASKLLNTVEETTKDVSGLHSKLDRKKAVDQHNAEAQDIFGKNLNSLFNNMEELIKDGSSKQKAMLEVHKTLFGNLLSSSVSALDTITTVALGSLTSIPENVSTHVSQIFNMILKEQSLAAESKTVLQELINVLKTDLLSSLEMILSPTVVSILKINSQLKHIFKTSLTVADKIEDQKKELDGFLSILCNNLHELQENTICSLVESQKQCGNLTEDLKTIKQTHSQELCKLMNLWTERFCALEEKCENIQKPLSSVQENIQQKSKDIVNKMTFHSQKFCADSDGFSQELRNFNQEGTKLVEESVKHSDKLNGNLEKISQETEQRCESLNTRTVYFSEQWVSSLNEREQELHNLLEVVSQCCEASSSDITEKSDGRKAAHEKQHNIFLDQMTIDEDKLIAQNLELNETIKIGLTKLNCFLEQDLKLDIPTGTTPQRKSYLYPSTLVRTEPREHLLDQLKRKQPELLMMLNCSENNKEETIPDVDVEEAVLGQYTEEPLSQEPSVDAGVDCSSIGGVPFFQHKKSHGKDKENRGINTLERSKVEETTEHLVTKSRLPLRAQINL

C6 [4] = assay: Antiproliferative activity against rat C6 cells assessed as reduction in cell viability at 100 uM after 24 hrs by MTS assay relative to control; assay type: functional
Summary of the method: (§1)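 Glioma cells grown in DMEM with penicillin/streptomycin and FBS (15% or 5%, by line), 37 °C, 5% CO2; seeded and grown to semi-confluence, then exposed 24 h to 5, 10, 25, 50 and 100 μM. MTS reagent added for 2 h; absorbance at 490 nm. Viability expressed as percent of untreated control (100%); means ± SD of three independent experiments.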

C6 [5] = assay: Induction of apoptosis in rat C6 cells at 100 uM after 48 hrs by Annexin V/propidium iodide staining based flow cytometry; assay type: functional, cell-based
Summary of the method: (§2)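 After 48 h exposure (U138: 150 or 200 μM; C6: 50 or 100 μM), cells washed twice in cold PBS pH 7.4 and counted. 10^5 cells stained with FITC-annexin V and PI in binding buffer, 15 min at room temperature in the dark, then read by two-colour flow cytometry. Early apoptotic annexin+/PI−, late apoptotic annexin+/PI+, necrotic annexin−/PI+.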

U138-MG [6] = assay: Antiproliferative activity against human U138MG cells assessed as reduction in cell viability at 100 uM after 24 hrs by MTS assay relative to control; assay type: functional; summary of the method: as §1
C6 (Rattus norvegicus) = assay: Cell cycle arrest in rat C6 cells assessed as accumulation at G2/M phase at 100 uM after 24 hrs by propidium iodide staining based flow cytometry relative to control
U138-MG [7] = assay: Antiproliferative activity against human U138MG cells after 24 hrs by MTS assay; assay type: functional, cell-based; summary of the method: as §1
C6 [8] = assay: Antiproliferative activity against rat C6 cells after 24 hrs by MTS assay; assay type: functional, cell-based; conditions: C6, 24 h; summary of the method: as §1
U138-MG [9] = assay: Induction of apoptosis in human U138MG cells at 200 uM after 48 hrs by Annexin V/propidium iodide staining based flow cytometry; assay type: functional, cell-based; summary of the method: as §2
[10] = target: T2, Kinesin family member 11 (Rattus norvegicus) (UniProt F1MAB8); assay: Inhibition of EG5 in rat C6 cells assessed as monopolar spindle formation at 100 uM after 24 hrs by Hoechst staining based immunofluorescence microscopic method; assay type: cell-based
T2 sequence (whole entry): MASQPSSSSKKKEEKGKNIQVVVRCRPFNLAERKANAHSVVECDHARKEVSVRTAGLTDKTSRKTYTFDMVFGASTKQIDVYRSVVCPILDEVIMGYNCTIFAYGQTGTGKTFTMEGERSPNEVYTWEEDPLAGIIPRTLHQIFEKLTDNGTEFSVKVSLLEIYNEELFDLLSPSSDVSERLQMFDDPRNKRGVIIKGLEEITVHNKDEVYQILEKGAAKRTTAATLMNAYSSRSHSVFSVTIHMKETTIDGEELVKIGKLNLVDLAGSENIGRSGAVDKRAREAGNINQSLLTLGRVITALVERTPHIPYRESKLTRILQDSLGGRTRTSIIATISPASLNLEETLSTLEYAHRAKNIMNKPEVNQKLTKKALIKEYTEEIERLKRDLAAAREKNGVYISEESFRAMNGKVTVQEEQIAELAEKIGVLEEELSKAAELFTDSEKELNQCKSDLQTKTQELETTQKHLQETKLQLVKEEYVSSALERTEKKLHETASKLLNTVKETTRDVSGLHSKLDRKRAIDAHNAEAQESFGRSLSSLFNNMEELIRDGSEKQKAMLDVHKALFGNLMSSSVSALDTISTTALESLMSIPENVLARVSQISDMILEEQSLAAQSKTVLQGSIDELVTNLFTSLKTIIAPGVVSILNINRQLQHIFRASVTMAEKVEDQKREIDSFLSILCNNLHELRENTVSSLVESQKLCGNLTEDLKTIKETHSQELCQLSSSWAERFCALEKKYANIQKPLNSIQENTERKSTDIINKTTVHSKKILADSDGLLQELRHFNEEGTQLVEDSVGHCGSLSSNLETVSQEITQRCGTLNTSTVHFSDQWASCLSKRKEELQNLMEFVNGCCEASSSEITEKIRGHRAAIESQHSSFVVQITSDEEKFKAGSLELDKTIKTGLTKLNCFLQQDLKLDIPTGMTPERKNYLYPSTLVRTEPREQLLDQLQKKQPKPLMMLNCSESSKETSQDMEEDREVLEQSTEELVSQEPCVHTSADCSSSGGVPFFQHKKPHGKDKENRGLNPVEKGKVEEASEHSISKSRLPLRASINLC
Summary of the method: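 Glioma cells allowed to adhere 48 h, then treated 24 h (U138: 150 or 200 μM; C6: 50 or 100 μM). Fixed cells probed with rabbit anti-α-tubulin for 90 min, then FITC goat anti-rabbit for 1 h, with Hoechst nuclear counterstain. Monopolar spindles scored by confocal microscopy at 600×.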

U138-MG [11] = assay: Induction of necrosis in human U138MG cells at 200 uM after 48 hrs by Annexin V/propidium iodide staining based flow cytometry; assay type: functional, cell-based; summary of the method: as §2

CCOC(=O)C1=C(C)NC(=S)NC1c1cccc(O)c1 (configuration not stated) [MONASTROL]
Activity (C6 [1]): Active
LC50 at 24 h [2]: 80.1 mM
inhibition [3]: Active
Activity (C6 [4]): Active
Activity (C6 [5]): Active
Activity (U138-MG [6]): 20.8%
Activity (C6 (Rattus norvegicus)): 27.4%
IC50 (U138-MG [7]): > 0.2 mM
IC50 (C6 [8]): > 0.2 mM
Activity (U138-MG [9]): Active
inhibition [10]: Active
Activity (U138-MG [11]): Active
